Converted amounts (≈) assume the structure as drawn.
Legend:
[1] = system: Haemophilus influenzae; test: (§1) Minimum inhibitory concentration against Haemophilus influenzae; format: functional
In short: (§2)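 Agar dilution MIC in μg/mL. […] Organisms not run are marked not tested.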

[2] = system: Klebsiella aerogenes; test: Minimum inhibitory concentration against Enterobacter aerogenes; format: functional; in short: as §2
[3] = system: Streptococcus pneumoniae; test: Minimum inhibitory concentration against Streptococcus pneumoniae; format: functional; in short: as §2
[4] = system: Klebsiella pneumoniae; test: Minimum inhibitory concentration against Klebsiella pneumoniae; format: functional; in short: as §2
[5] = system: Staphylococcus aureus; test: Minimum inhibitory concentration against Staphylococcus aureus; format: functional; in short: as §2
[6] = system: Streptococcus pyogenes; test: Minimum inhibitory concentration against Streptococcus pyogenes; format: functional; in short: as §2
[7] = system: Salmonella typhi; test: Minimum inhibitory concentration against Salmonella typhi; format: functional, Salmonella enterica subsp. enterica serovar Typhi; settings: Salmonella enterica
[8] = system: Haemophilus influenzae; test: as §1; format: functional; in short: as §2; remark: listed apart in the source
[9] = system: Escherichia coli; test: Minimum inhibitory concentration against Escherichia coli; format: functional; in short: as §2
[10] = system: Mus musculus; test: Effective dose administered orally (po) to 19-21-g random sex ICR mice at 1 hr and 5 hr intervals after intraperitoneal Streptococcus pyogenes; format: functional
In short: (§3)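 Mouse protection: random-sex ICR mice, 19–21 g, challenged intraperitoneally from a frozen organism pool giving 50–500 LD50 per challenge dose. Drug given sc or po at 1 and 5 h post-infection. Five 2-fold dilution levels per compound, eight mice per dilution.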

[11] = system: Mus musculus; test: Effective dose administered orally (po) to 19-21-g random sex ICR mice at 1 hr and 5 hr intervals after intraperitoneal Staphylococcus aureus; format: functional; in short: as §3
[12] = system: Streptococcus pyogenes; test: Efficacy against mouse infections caused by Streptococcus pyogenes measured as Minimum inhibitory concentration
[13] = system: Streptococcus pneumoniae; test: Efficacy against mouse infections caused by S. Pneumoniae measured as Minimum inhibitory concentration
[14] = system: Mus musculus; test: Effective dose administered subcutaneously (sc) to 19-21-g random sex ICR mice at 1 hr and 5 hr intervals after intraperitoneal administration of Staphylococcus aureus; format: functional; in short: as §3
[15] = system: Mus musculus; test: Effective dose administered orally (po) to 19-21-g random sex ICR mice at 1 hr and 5 hr intervals after intraperitoneal administration of Streptococcus pneumoniae; format: functional; in short: as §3
[16] = system: Mus musculus; test: Effective dose administered subcutaneously (sc) to 19-21-g random sex ICR mice at 1 hr and 5 hr intervals after intraperitoneal administration of Streptococcus pyogenes; format: functional; in short: as §3
[17] = system: Mus musculus; test: Effective dose administered subcutaneously (sc) to 19-21-g random sex ICR mice at 1 hr and 5 hr intervals after intraperitoneal administration of Streptococcus pneumoniae; format: functional; in short: as §3
[18] = Ratio of ED50 value evaluated in Streptococcus pyogenes by po to sc administration; format: functional
In short: (§4)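 Oral/subcutaneous effective-dose ratio. Both routes were dosed in random-sex ICR mice of 19–21 g at 1 and 5 h after an intraperitoneal challenge of 50–500 LD50 from a frozen organism pool. Each route used five 2-fold dilution levels with eight mice per level, and the po value was divided by the sc value.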

[19] = system: Staphylococcus aureus; test: Efficacy against mouse infections caused by Staphylococcus aureus measured as Minimum inhibitory concentration
[20] = Ratio of ED50 value evaluated in Staphylococcus aureus by po to sc administration; format: functional; in short: as §4

| SMILES | MIC [1] [µg/mL] | MIC [2] [µg/mL] | MIC [3] [µg/mL] | MIC [4] [µg/mL] | MIC [5] [µg/mL] | MIC [6] [µg/mL] | MIC [7] [µg/mL] | MIC [8] [µg/mL] | MIC [9] [µg/mL] | ED50 [10] | ED50 [11] | MIC [12] [µg/mL] | MIC [13] [µg/mL] | ED50 [14] | ED50 [15] | ED50 [16] | ED50 [17] | Ratio [18] | MIC [19] [µg/mL] | Ratio [20] |
| --- | --- | --- | --- | --- | --- | --- | --- | --- | --- | --- | --- | --- | --- | --- | --- | --- | --- | --- | --- | --- |
| O=C(Cc1ccc(Cl)cc1)N[C@@H]1C(=O)N2C(C(=O)O)=C(Cl)CS[C@H]12 | 0.5 (≈ 1.29 µM) | > 128 | 0.125 (≈ 0.323 µM) | 128 (≈ 331 µM) | 0.25 (≈ 0.646 µM) | 0.06 (≈ 0.155 µM) | 64 (≈ 165 µM) | 1 (≈ 2.58 µM) | 64 (≈ 165 µM) | – | – | – | – | – | – | – | – | – | – | – |
| O=C(Cc1csc(-c2ccccc2)n1)N[C@@H]1C(=O)N2C(C(=O)O)=C(Cl)CS[C@H]12 | – | > 128 | – | – | – | – | > 128 | – | – | – | – | – | – | – | – | – | – | – | – | – |
| Nc1nc2cc(CC(=O)N[C@@H]3C(=O)N4C(C(=O)O)=C(Cl)CS[C@H]34)ccc2s1 | 0.5 (≈ 1.18 µM) | > 128 | 0.06 (≈ 0.141 µM) | 64 (≈ 151 µM) | 0.25 (≈ 0.588 µM) | 0.06 (≈ 0.141 µM) | 64 (≈ 151 µM) | 0.5 (≈ 1.18 µM) | 64 (≈ 151 µM) | 10 mg/kg | > 10 mg/kg | 0.03 (≈ 0.0706 µM) | 0.06 (≈ 0.141 µM) | 3.54 mg/kg | > 10 mg/kg | 0.9 mg/kg | 2.3 mg/kg | 11 | 0.25 (≈ 0.588 µM) | – |
| COc1ccccc1CC(=O)N[C@@H]1C(=O)N2C(C(=O)O)=C(Cl)CS[C@H]12 | 1 (≈ 2.61 µM) | > 128 | 1 (≈ 2.61 µM) | > 128 | 1 (≈ 2.61 µM) | 1 (≈ 2.61 µM) | > 128 | 2 (≈ 5.22 µM) | > 128 | – | – | – | – | – | – | – | – | – | – | – |
| C=CC1=C(C(=O)O)N2C(=O)[C@@H](NC(=O)Cc3csc4ccccc34)[C@H]2SC1 | 4 (≈ 9.99 µM) | > 128 | 0.06 (≈ 0.15 µM) | > 128 | 0.125 (≈ 0.312 µM) | 0.015 (≈ 0.0375 µM) | > 128 | 4 (≈ 9.99 µM) | > 128 | 14.7 2mg kg-1 | 3.12 2mg kg-1 | 0.03 (≈ 0.0749 µM) | 0.03 (≈ 0.0749 µM) | 0.76 2mg kg-1 | >16 2mg kg-1 | 3.54 2mg kg-1 | 8.4 2mg kg-1 | 4.2 | 0.125 (≈ 0.312 µM) | 4.1 |
| Nc1ccc(CC(=O)N[C@@H]2C(=O)N3C(C(=O)O)=C(Cl)CS[C@H]23)cc1 | 0.5 (≈ 1.36 µM) | 128 (≈ 348 µM) | 0.125 (≈ 0.34 µM) | 2 (≈ 5.44 µM) | 0.5 (≈ 1.36 µM) | 0.06 (≈ 0.163 µM) | 2 (≈ 5.44 µM) | 1 (≈ 2.72 µM) | 16 (≈ 43.5 µM) | – | – | – | – | – | – | – | – | – | – | – |
| COc1ccc(CC(=O)N[C@@H]2C(=O)N3C(C(=O)O)=C(Cl)CS[C@H]23)cc1OC | 0.5 (≈ 1.21 µM) | > 128 | 0.06 (≈ 0.145 µM) | 128 (≈ 310 µM) | 0.25 (≈ 0.606 µM) | 0.3 (≈ 0.727 µM) | 128 (≈ 310 µM) | 1 (≈ 2.42 µM) | 128 (≈ 310 µM) | – | – | – | – | – | – | – | – | – | – | – |
| CO/N=C/c1ccc(OCC(=O)N[C@@H]2C(=O)N3C(C(=O)O)=C(Cl)CS[C@H]23)cc1 | 1 (≈ 2.35 µM) | > 128 | 0.06 (≈ 0.141 µM) | > 128 | 0.25 (≈ 0.587 µM) | 0.03 (≈ 0.0704 µM) | > 128 | 4 (≈ 9.39 µM) | > 128 | – | – | – | – | – | – | – | – | – | – | – |
| Nc1n[nH]c(SCC(=O)N[C@@H]2C(=O)N3C(C(=O)O)=C(Cl)CS[C@H]23)n1 | 2 (≈ 5.12 µM) | > 128 | 2 (≈ 5.12 µM) | 8 (≈ 20.5 µM) | 4 (≈ 10.2 µM) | 1 (≈ 2.56 µM) | 8 (≈ 20.5 µM) | 4 (≈ 10.2 µM) | 16 (≈ 40.9 µM) | – | – | – | – | – | – | – | – | – | – | – |
| O=C(Cc1csc2ccc(Cl)cc12)N[C@@H]1C(=O)N2C(C(=O)O)=CCS[C@H]12 | – | – | – | 128 (≈ 313 µM) | 0.125 (≈ 0.306 µM) | 0.03 (≈ 0.0734 µM) | > 128 | – | 128 (≈ 313 µM) | – | – | – | – | – | – | – | – | – | – | – |
| O=C(Cc1noc(C(Cl)(Cl)Cl)n1)N[C@@H]1C(=O)N2C(C(=O)O)=C(Cl)CS[C@H]12 | 4 (≈ 8.66 µM) | > 128 | 0.5 (≈ 1.08 µM) | 16 (≈ 34.6 µM) | 2 (≈ 4.33 µM) | 0.25 (≈ 0.541 µM) | 16 (≈ 34.6 µM) | 4 (≈ 8.66 µM) | 64 (≈ 138 µM) | – | – | – | – | – | – | – | – | – | – | – |
| CC1=C(C(=O)O)N2C(=O)[C@@H](NC(=O)Cc3csc4ccccc34)[C@H]2SC1 | 1 (≈ 2.57 µM) | > 128 | 1 (≈ 2.57 µM) | > 128 | 1 (≈ 2.57 µM) | 0.5 (≈ 1.29 µM) | > 128 | 32 (≈ 82.4 µM) | > 128 | – | – | – | – | – | – | – | – | – | – | – |
| O=C(COc1ccccc1)N[C@@H]1C(=O)N2C(C(=O)O)=C(Cl)CS[C@H]12 | – | – | 0.125 (≈ 0.339 µM) | – | – | – | 64 (≈ 174 µM) | – | – | – | – | – | – | – | – | – | – | – | – | – |
| O=C(COc1ccc([N+](=O)[O-])cc1)N[C@@H]1C(=O)N2C(C(=O)O)=C(Cl)CS[C@H]12 | 1 (≈ 2.42 µM) | > 128 | 0.03 (≈ 0.0725 µM) | > 128 | 0.25 (≈ 0.604 µM) | 0.015 (≈ 0.0362 µM) | > 128 | 2 (≈ 4.83 µM) | > 128 | – | – | – | – | – | – | – | – | – | – | – |
